Screening results deposited in PubChem BioAssay by several laboratories.
Arrestin-AP2 inh: blocks beta-arrestin peptide binding to AP2 adaptin. FITC-arrestin peptide / GST-AP2 beads, flow cytometry; AP2 beta2 appendage carries R879A mutation. inhibition, % at 10 µM. hit rate 0.31% among 340,000;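 active means inhibition above a set limit, near 3 SD of compounds lacking own fluorescence, cut at about 54% in these data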;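 further: plate controls were DMSO wells for no effect and 5 µM unlabelled arrestin peptide for full effect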
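System: GST-AP2 R879A bound to glutathione beads, E. coli-expressed. Also added: 50 nM FITC-arrestin peptide. Schedule: compound with beads 12 min RT, then probe 1 h RT. Signal: bead flow cytometry, FITC channel. Read-out basis: percent response.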
GalR3 antag: blocks the human galanin receptor 3; O60755; HEK293 GalR3-CNG cAMP membrane potential fluorescence; galR3 body fused to GalR1 C-terminus; inhibition, % at 3 µM; hit rate 0.44% among 360,000; AID 651719;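 active means inhibition above the screen-wide average plus 3 SD, cut at about 13% in these data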;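 further: forskolin and galanin both at EC90 stimulate the cells; cAMP rise reported by CNG channel membrane potential dye signal; 0% = forskolin plus galanin with DMSO and 100% = forskolin alone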
GC-A act: GC-A (human) enzyme activation; HEK293 GC-A cells, cGMP TR-FRET, EC30 ANP; 0% at EC30 ANP, 100% saturating ANP; activation, % at 10 µM; hit rate 0.14% among 370,000; in the data active means activation above about 40%
NPR2 activator: GC-B (human) receptor activation. HEK293-GC-B cells, CNP EC30, cGMP TR-FRET; 0% at EC30 CNP, 100% saturating CNP. hit rate 0.11% among 370,000. AID 1920062. P20594. activation, % at 10 µM;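 active means activation at 10 µM reaching about 35% in either raw or pattern-adjusted values, limit read from the data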
* = called active by the depositor; nt = no result shown. Only some compounds are listed: those with a hit (about 0.94% of all), similar ones and a draw of the others.

SMILES	Arrestin-AP2 inh	GalR3 antag	GC-A act	NPR2 activator
CCNc1nc(NCC)nc(N(C#N)C(C)C)n1	4.8	-2.5	1.1	-0.5
O=C(CCN1CCCC1)c1cccs1	4.8	-9.1	50.4*	0.3
Cn1c(=O)n(Cc2ccccc2)c(=O)c2c1nc(NCC1CCCO1)n2Cc1ccccc1 (centres undefined)	0.8	-5.6	48.9*	56.6*
CCOC(=O)c1cc(-c2csc(COc3ccccc3)n2)on1	7.7	-8.5	66.9*	14.8
COc1ccc(NC(=O)c2cc(-c3cc(F)ccc3OCC3CCCO3)n[nH]2)c(C)c1 (centres undefined)	nt	-0.8	59.7*	79.3*
C/C(=N/NC(=O)Nc1ccccc1)c1ccc(C)cc1	6.3	-3.5	2.3	3.7
CC(C)(C)OC(=O)N1CC=C2C(C#N)=C(N)C(C#N)(C#N)[C@H](c3cccnc3)[C@H]2C1	5.7	-7.1	48.1*	-0.6
O=C(c1cccs1)N1CCCC1	-5.1	-1.8	2.0	-7.5
COC(=O)[C@]12C[C@H](CC(=O)NCCCN3CCCC3=O)C(=O)N(Cc3ccccc3)C1=C[C@H](C(C)C)O[C@@H]2C1CC1	nt	-4.6	5.3	2.6
CCOc1ccc(-n2cc(C(=O)Nc3cccc(C)n3)c3cc(OC)c(OC)cc3c2=O)cc1	3.9	-2.8	25.9	36.5*
Cn1c(=O)c2c(nc(NCC3CCCO3)n2C)n(C)c1=O (centres undefined)	8.2	-8.9	10.7	0.4
CCOC(=O)C1=CCN(S(=O)(=O)c2ccc(Cl)cc2)C1c1ccc(Br)cc1 (centres undefined)	nt	-3.0	-17.4	-13.0
CCCNc1ncnc2[nH]ncc12	14.2	-6.2	-0.2	-7.0
Cc1cc(C(=O)CS(=O)(=O)c2ccc(F)cc2)cc(C)c1O	66.8*	-5.4	-0.8	-4.9
COC(=O)C1=C(C)N(C)C(=NCC2CC2)NC1c1cccc(F)c1 (centres undefined)	nt	-6.5	-5.4	-11.8
Cc1c(N=C2N=C(NC(=O)NC(C)(C)C)c3ccccc32)c(=O)n(-c2ccccc2)n1C	11.5	-7.6	83.8*	1.1
COc1ccc(NC(=O)/C(Cl)=C(/Cl)S(=O)Cc2ccc(Cl)cc2)cn1 (centres undefined)	12.6	34.9*	-49.0	-19.7
N#Cc1c(SCc2ccccc2)nc(N2CCOCC2)c2c1CCCC2	-9.5	-0.6	35.0	37.5*
CCCS(=O)(=O)c1c(S(=O)(=O)CCC)c2ccc(C(N)=O)cn2c1C(=O)c1ccc(OC)cc1	10.6	-5.2	39.0	55.7*
COc1cc(NC(=O)c2cnn3c(C)cc(C)nc23)cc(OC)c1OC	nt	nt	3.0	-3.0
CCCCN(C)C(=O)c1cn(C(C)c2ccccc2)nn1 (centres undefined)	nt	nt	0.6	1.1
O=C(NCc1ccc(F)c(F)c1)c1cccc2c(-c3cccnc3)coc12	nt	0.5	3.8	1.2
O=C(CCN1CCN(c2ccccc2)CC1)c1ccc(Br)cc1	10.2	-9.4	40.1*	-0.1
CC(C)(C)C1CCC2(CC1)C(Nc1cccc(C(F)(F)F)c1)=NC(=S)N2CC#N (centres undefined)	-12.3	-1.6	2.1	45.9*
Cc1ccc(CN2CCCCC(NC(=O)c3ccc(N(C)C)cc3)C2=O)cc1 (centres undefined)	nt	nt	-1.0	-1.4
SMILES	Arrestin-AP2 inh	GalR3 antag	GC-A act	NPR2 activator
Cc1c(N=C2C=CC(=O)c3ccccc32)c(=O)n(-c2ccccc2)n1C	26.3	-6.7	73.1*	3.1
CCN(CC)C(=O)Cn1cc(C(=O)C(=O)N2CCN(c3ccccc3)CC2)c2ccccc21	-11.8	3.0	4.2	5.8
O=[N+]([O-])c1cccc(COc2ccc(CO)cc2)c1	nt	-5.8	1.3	-4.1
CC(=O)c1cccc(N=c2scc(-c3ccc(S(=O)(=O)N4CCOCC4)cc3)n2CCO)c1	3.4	114.2*	4.8	4.5
CC(C)NS(=O)(=O)c1cccc2nsnc12	2.8	13.7*	0.0	-1.2
CCNc1nc(NC(C)(C)C)nc(N(C#N)CC)n1	24.4	-4.4	43.8*	47.6*
Cc1c(NS(=O)(=O)c2cccc(C(=O)NCc3ccc(Cl)cc3)c2)c(=O)n(-c2ccccc2)n1C	13.9	-1.4	0.2	-2.3
O=C(CN1C(=O)CCC1=O)Nc1nc(-c2ccc(Cl)s2)cs1	24.5	-1.1	54.0*	0.8
CCc1ccc(C(=O)Cn2ncc(Cl)c(Cl)c2=O)cc1	7.5	-3.7	59.9*	26.2
N=c1n(CCN2CCCCC2)c2ccccc2n1CC(=O)c1cccs1	-0.6	-9.0	-9.0	-8.6
Cc1ccnc(N/C=C(/NC(=O)c2ccccc2)C(=O)N/N=C\c2ccc(Cl)cc2)n1	-0.5	6.3	52.3*	2.5
CCC1(C)CC2(CCCN(CCC(=O)c3ccccc3)C2)CCO1 (centres undefined)	1.9	-6.2	42.7*	-1.5
CCN=C1NC(c2cccc(Cl)c2)C(C(=O)OC)=C(C)N1Cc1ccccc1C(F)(F)F (centres undefined)	nt	-6.2	-13.7	-11.6
O=[N+]([O-])c1cc(S(=O)(=O)N2CCCCCC2)ccc1F	-5.4	-10.6	8.0	47.8*
N#CC1=C(N)Oc2cc(N)ccc2C1c1cccc(Br)c1 (centres undefined)	6.4	-11.2	45.7*	5.8
O=S(=O)(c1cccs1)N1CCCc2nc(-c3ccccc3)ccc21	nt	-5.8	1.6	2.3
CCN1C(=O)c2cccc3c(NC(=O)c4ccc(S(=O)(=O)N(C)C)cc4)ccc1c23	6.3	-1.9	28.9	41.5*
COC(=O)c1ccccc1S(=O)(=O)NC(=O)[C@H]1O[C@@H](n2ccc(=O)[nH]c2=O)[C@H](O)[C@@H]1O	nt	-6.8	4.1	3.8
O=C(COCc1ccccc1)N1CCC(Oc2cccnc2)CC1	nt	nt	-0.3	-7.5
O=C(CCN1CCOCC1)c1ccc(Br)cc1	3.1	-7.4	31.8	-6.2
COc1ccc(-c2csc3nc(-c4ccccc4OC)oc(=O)c23)cc1	-1.6	-2.5	41.6*	5.5
COc1ccc(/C=C/C(=O)OCC(=O)NC2CC2)c(OC)c1	-0.4	-3.6	4.0	1.7
CC(=O)Nc1ccc(CNc2ncnc3ccc(-c4c(C)noc4C)cc23)cc1	-0.2	-3.4	30.0	40.6*
COC(=O)C1=C(C)N(Cc2ccc(C(F)(F)F)cc2)C(=NCC2CC2)NC1c1cccc(Cl)c1 (centres undefined)	nt	-5.8	-22.1	-30.6
COC(=O)C1=C(C)N(Cc2ccccc2C(F)(F)F)C(=NCc2ccc3c(c2)OCO3)NC1c1ccccc1 (centres undefined)	nt	0.1	-16.7	-20.7
CC1(C)OC(=O)C(=Cc2ccc(-c3ccc(S(N)(=O)=O)cc3)o2)C(=O)O1	5.9	-4.5	40.1*	15.6
COC(=O)c1ccc(C2c3[nH]c4ccccc4c3C[C@H]3C(=O)N(C4CC4)CC(=O)N23)cc1 (some centres undefined)	30.1	-12.8	55.0*	23.7
CCOCCOC(=O)COc1ccc2c(-c3ccccc3)cc(=O)oc2c1	-8.0	-2.7	51.7*	6.8
CCS(=O)(=O)N(C)C[C@@H]1OCc2ccccc2-c2c(n(C)c3ccccc23)C(=O)N([C@H](C)CO)C[C@@H]1C	nt	-1.7	-7.8	1.0
